The values that follow come from ChEMBL document CHEMBL4732088, “Identification and optimization of piperlongumine analogues as potential antioxidant and anti-inflammatory agents via activation of Nrf2” (Eur J Med Chem, 2021).

SMILES strings stand for the structures. Activity calls are given as the source filed them. The rule behind the calls is not given here.

Assay [1] deals with T1, Nuclear factor erythroid 2-related factor 2 (Mus musculus) (UniProt Q60795).
T1 sequence (whole entry): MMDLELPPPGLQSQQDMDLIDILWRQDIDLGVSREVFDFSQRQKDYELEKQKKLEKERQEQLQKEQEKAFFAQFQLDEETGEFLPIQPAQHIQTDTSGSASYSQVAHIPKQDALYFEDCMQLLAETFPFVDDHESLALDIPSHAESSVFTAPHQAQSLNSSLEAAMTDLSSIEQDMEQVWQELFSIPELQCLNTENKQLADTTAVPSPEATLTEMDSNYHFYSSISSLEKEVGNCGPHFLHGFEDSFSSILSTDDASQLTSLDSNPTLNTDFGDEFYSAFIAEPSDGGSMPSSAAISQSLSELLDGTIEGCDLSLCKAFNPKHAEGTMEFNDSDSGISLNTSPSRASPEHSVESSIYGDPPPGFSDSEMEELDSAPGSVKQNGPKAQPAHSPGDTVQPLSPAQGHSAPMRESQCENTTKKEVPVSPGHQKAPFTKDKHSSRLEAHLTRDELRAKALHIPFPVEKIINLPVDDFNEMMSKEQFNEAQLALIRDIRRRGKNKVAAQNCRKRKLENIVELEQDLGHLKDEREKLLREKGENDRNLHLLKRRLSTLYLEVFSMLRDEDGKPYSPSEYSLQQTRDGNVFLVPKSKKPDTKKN
The experiment in a line: Activation of Nrf2 in mouse BV2 cells assessed as upregulation of NQO-1 protein expression after 24 hrs by Western blot analysis. The class given is cell-based. Particulars: BV-2, filed as activator, dose 5-20 µM. In a few lines:
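BV2 microglia exposed to compound for 24 h over a concentration series; Nrf2, NQO1, HO-1, TrxR1, GCLM and GCLC protein levels read by Western blot.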

The test system of assay [2] is PC-12. The experiment in a line: Neuroprotective activity against H2O2-induced cell death in rat PC12 cells assessed as cell viability at 20 uM preincubated for 30 mins in presence of ZNPP followed by H2O2 stimulation and measured after 24 hrs by MTT assay. The class given is functional, cell-based. The conditions noted are these: time 24.5 hrs. The essentials:
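PC12 cells incubated 30 min with compound (20 μM) plus brusatol (10 nM) or ZnPP (10 nM), then insult for 24 h (H₂O₂ stated as 150 μM); viability by MTT.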

Assay [3] has as its target T2, Nuclear factor erythroid 2-related factor 2 (Rattus norvegicus) (UniProt O54968).
T2 sequence (whole entry): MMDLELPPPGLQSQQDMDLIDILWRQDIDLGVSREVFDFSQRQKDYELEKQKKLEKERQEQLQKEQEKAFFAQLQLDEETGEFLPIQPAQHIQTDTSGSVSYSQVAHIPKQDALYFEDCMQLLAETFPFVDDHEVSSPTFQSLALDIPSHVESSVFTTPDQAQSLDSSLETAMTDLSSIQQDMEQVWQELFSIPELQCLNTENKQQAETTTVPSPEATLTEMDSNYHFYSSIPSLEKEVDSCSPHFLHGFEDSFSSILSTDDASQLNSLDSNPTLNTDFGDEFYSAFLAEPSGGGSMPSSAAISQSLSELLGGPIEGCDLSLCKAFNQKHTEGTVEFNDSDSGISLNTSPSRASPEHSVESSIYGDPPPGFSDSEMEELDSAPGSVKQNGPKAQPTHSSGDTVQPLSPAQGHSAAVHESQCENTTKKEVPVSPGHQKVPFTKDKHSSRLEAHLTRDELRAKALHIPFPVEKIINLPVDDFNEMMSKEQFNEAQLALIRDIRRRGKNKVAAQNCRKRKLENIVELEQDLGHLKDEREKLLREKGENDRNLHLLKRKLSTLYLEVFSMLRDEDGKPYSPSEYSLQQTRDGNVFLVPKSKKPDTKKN
The experiment in a line: Induction of Nrf2 translocation from cytoplasm to nucleus in rat PC12 cells at 20 uM after 6 hrs by Western blot analysis. Type of assay: cell-based. Particulars: PC-12, filed as activator. In a few lines: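 PC12 cells given compound; nuclear and cytoplasmic fractions probed for Nrf2 by Western blot across a time course up to and beyond 6 h.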
In general terms: A western blot detects proteins with antibodies after separation by electrophoresis.

The test system of assay [4] is PC-12. As to the kind of experiment: Protection against H2O2-induced mitochondrial dysfunction in rat PC12 cells assessed as change in mitochondrial membrane potential at 20 uM pretreated with compound followed by H2O2 addition by JC-1 staining based flow cytometry (reference value: 78.7 %). The class given is functional. In a few lines: (§1)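 Mitochondrial membrane potential in PC12 cells pretreated with compound (5, 10, 20 μM), then exposed to H₂O₂ (200 μM) or 6-OHDA (150 μM). JC-1 staining, red-to-green fluorescence shift read by flow cytometry. Mean ± SD, n = 3.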
For orientation: A flow cytometer gives signals particle by particle.

In assay [5] the test system is PC-12. The experiment in a line: Protection against H2O2-induced oxidative damage in rat PC12 cells assessed as intracellular ROS level by measuring mean fluorescence intensity at 5 uM pretreated with compound followed by H2O2 stimulation by DCFH-DA staining based flow cytometry (reference value: 233032.55). The class given is functional.
In assay [6] the test system is PC-12. As to the kind of experiment: Protection against H2O2-induced mitochondrial dysfunction in rat PC12 cells assessed as change in mitochondrial membrane potential loss at 20 uM pretreated with compound followed by H2O2 addition by JC-1 staining based flow cytometry (reference value: 21.3 %). Type of assay: functional. In a few lines: as §1
Assay [7] concerns PC-12. The experiment in a line: Protection against 6-OHDA-induced apoptosis in rat PC12 cells assessed as early apoptotic cells at 20 uM incubated for 24 hrs by annexin V FITC/propidium iodide staining based flow cytometry (reference value: 19.2 %). Type of assay: functional.
For assay [8], the system named is PC-12. As to the kind of experiment: Protection against 6-OHDA-induced apoptosis in rat PC12 cells assessed as necrotic cells at 10 uM incubated for 24 hrs by annexin V FITC/propidium iodide staining based flow cytometry (reference value: 1.1 %). The class given is functional.
For assay [9], the system named is PC-12. As to the kind of experiment: Protection against H2O2-induced mitochondrial dysfunction in rat PC12 cells assessed as change in mitochondrial membrane potential at 10 uM pretreated with compound followed by H2O2 addition by JC-1 staining based flow cytometry (reference value: 78.7 %). Type of assay: functional. In a few lines:
as §1

Assay [10] deals with PC-12. The experiment in a line: Protection against 6-OHDA-induced apoptosis in rat PC12 cells assessed as viable cells at 10 uM incubated for 24 hrs by annexin V FITC/propidium iodide staining based flow cytometry (reference value: 72.0 %). Type of assay: functional. Particulars: read-out: Activity.
The subject of assay [11] is PC-12. The experiment in a line: Neuroprotective activity against 6-OHDA-induced cell damage in rat PC12 cells assessed as cell viability at 20 uM after 24 hrs by MTT assay (reference value: 45.23 +/- 4.37 %). Type of assay: functional. The conditions noted are these: read-out: Activity. On the technique in general: Tetrazolium dyes change colour on reduction, which living cells bring about.

Assay [12] has as its system PC-12. As to the kind of experiment: Protection against H2O2-induced oxidative damage in rat PC12 cells assessed as intracellular ROS level by measuring mean fluorescence intensity at 10 uM pretreated with compound followed by H2O2 stimulation by DCFH-DA staining based flow cytometry (reference value: 233032.55). The class given is functional.
Assay [13] deals with PC-12. The experiment in a line: Protection against 6-OHDA-induced mitochondrial dysfunction in rat PC12 cells assessed as change in mitochondrial membrane potential loss at 20 uM pretreated with compound followed by 6-OHDA addition by JC-1 staining based flow cytometry (reference value: 26.8 %). The class given is functional. The essentials: as §1
Assay [14] deals with PC-12. The experiment in a line: Protection against H2O2-induced apoptosis in rat PC12 cells assessed as early apoptotic cells at 5 uM incubated for 24 hrs by annexin V FITC/propidium iodide staining based flow cytometry (reference value: 3.9 %). Type of assay: functional.
The subject of assay [15] is PC-12. The experiment in a line: Prevention of H2O2-induced calcium overload in rat PC12 cells assessed as reduction in intracellular free calcium by measuring mean fluorescence intensity at 20 uM pretreated with compound followed by H2O2 addition by Fluo-3AM based fluorescence assay (reference value: 17791.36%). The class given is functional. Particulars: time 24 hrs.

Regarding `CCN(C)C(=O)N1CCN(C(=O)/C=C/c2ccc(F)cc2)C1=O`, the Activity result in assay [1] was “Dose-dependent effect”; with PC-12 [4], 92.8%; in the assay with PC-12 [6], 7.2%; in the assay on PC-12 [7], 5.2%; with PC-12 [8], 1%; in the assay with PC-12 [9], 90.2%. Moreover, the values for the Activity with PC-12 [13] and with PC-12 [14] were 10.7% and 5.1%, respectively. Also, the outcome with PC-12 [2] was inactive. Further, the result in assay [3] was Active. The Flu intensity in the assay with PC-12 [5] was 205329.36; in the assay with PC-12 [12] it was 146612.92; in the assay on PC-12 [15], 6730.32. In the assay on PC-12 [10], the viability at 10 µM stood at 85.4%. The viability at 20 µM in the assay on PC-12 [11] turned out to be 75.4%.
